Data set [1] is described as follows: Metabolic stability in human liver microsomes assessed as compound remaining at 1 uM preincubated for 5 mins followed by NADPH addition and measured after 30 mins by LC-MS/MS analysis relative to control. Type of data set: ADME, Microsome. To be noted: read-out: Stability. A digest of the protocol:
(§1)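 Human or mouse liver microsomes (0.5 mg/ml) in 0.1 M phosphate buffer pH 7.4 were preincubated with compound at 1 μM for 5 min at 37 °C. An NADPH regeneration system was then added or omitted, and incubation continued 30 min at 37 °C. Reactions were stopped with acetonitrile containing internal standard. Parent compound remaining was measured by LC-MS/MS (C18 column, 0.1% formic acid water/acetonitrile).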
For orientation: Liver microsomes are a subcellular fraction often used to study metabolism.

Data set [2] concerns Norovirus. Description: Antiviral activity against human norovirus infected in human HG23 cells assessed as inhibition of viral replication at 10 uM after 3 days by qRT-PCR analysis relative to control. Format: functional. Also on record: scale not given: the % may be the effect or the level left.
The nature of data set [3]: Therapeutic index, ratio of CC50 for cytotoxicity against human HG23 cells harboring human norovirus replicons to EC50 for antiviral activity against norovirus infected in human HG23 cells. Type of data set: toxicity, cell-based. The note with it: read-out: Ratio CC50/EC50. For orientation: In antiviral work, replicon cells carry a viral genome segment that copies itself.

Data set [4] is described as follows: Cytotoxicity against human HG23 cells assessed as cell viability at 10 uM after 3 days by tetrazolium dye based assay relative to control. The note with it: read-out: Activity. A digest of the protocol:
(§2)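 HG23 cells were treated with DMSO or compound for 3 days, at 10 μM for single-point testing or across a dose range for CC50. Viability was read with a tetrazolium salt (EZ-CYTOX) reagent. Values are means of the most representative triplicate experiment with standard deviations.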

The nature of data set [5]: Cytotoxicity against human HG23 cells assessed as reduction in cell viability after 3 days by tetrazolium dye based assay. In short, it runs like this: as §2
Data set [6] deals with Norovirus. The data set is described as follows: Antiviral activity against human norovirus infected in HG23 cells assessed as inhibition of neomycin phosphotransferase protein expression after 3 days by Western blot analysis. Type of data set: functional, organism-based. The note with it: HG23, 72 h. In short, it runs like this:
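HG23 replicon cells were given DMSO or increasing compound concentrations for 3 days. Whole-cell RIPA extracts were quantified by Bradford assay and equal protein amounts run on SDS-PAGE. Blots on PVDF were probed with rabbit anti-neomycin phosphotransferase (1:500), with anti-HSF-1 (1:1000) on blots. EC50 came from dose-response; values are means of a representative triplicate experiment.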

In data set [7] the test system is Norovirus. Description: Antiviral activity against human norovirus infected in human HG23 cells assessed as inhibition of viral replication after 3 days by qRT-PCR analysis. To be noted: HG23, 72 h. Type of data set: functional, organism-based.
Data set [8] can be described thus: Metabolic stability in mouse liver microsomes assessed as compound remaining at 1 uM preincubated for 5 mins followed by NADPH addition and measured after 30 mins in presence of NADPH relative to control. Format: ADME, Microsome. The note with it: read-out: Stability. In short, it runs like this: as §1
The subject of the next data set is Norovirus GII.4. The data set is described as follows: Inhibition of norovirus GII.4 RNA-dependent RNA polymerase using poly(C)RNA as substrate incubated for 10 mins and measured after 15 mins by picogreen staining based assay. A digest of the protocol:
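Recombinant human norovirus GII.4 Sydney 2012 RdRp (400 ng) was preincubated with compound (10 μM) or DMSO (0.5% v/v) for 10 min at 25 °C. It was then added to 5 μM rGTP, 6 μg/mL poly(C), 2.5 mM MnCl₂, 5 mM DTT, 0.01% BSA and 0.005% Tween 20 in 20 mM Tris-HCl pH 7.5. After 15 min at 25 °C, reactions were stopped with 10 mM EDTA and dsRNA quantified by PicoGreen fluorescence (ex 480/em 520). Two independent experiments were run in triplicate.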

The target in data set [9] is T1, Heat shock factor protein 1 (Homo sapiens) (UniProt Q00613).
T1 sequence (whole entry): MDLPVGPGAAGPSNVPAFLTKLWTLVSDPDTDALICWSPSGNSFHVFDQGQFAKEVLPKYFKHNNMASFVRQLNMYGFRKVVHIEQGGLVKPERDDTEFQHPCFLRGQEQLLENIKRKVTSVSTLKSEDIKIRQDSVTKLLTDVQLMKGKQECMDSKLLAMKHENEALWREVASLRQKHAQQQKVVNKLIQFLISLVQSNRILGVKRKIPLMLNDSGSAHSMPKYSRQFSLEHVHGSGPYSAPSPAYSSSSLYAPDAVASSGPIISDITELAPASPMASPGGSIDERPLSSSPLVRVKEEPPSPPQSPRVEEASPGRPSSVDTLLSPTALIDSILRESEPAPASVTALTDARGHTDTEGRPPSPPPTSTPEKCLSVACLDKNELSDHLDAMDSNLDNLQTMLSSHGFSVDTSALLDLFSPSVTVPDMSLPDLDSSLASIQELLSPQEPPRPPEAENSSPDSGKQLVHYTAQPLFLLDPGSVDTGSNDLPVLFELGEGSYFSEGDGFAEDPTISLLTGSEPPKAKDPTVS
Description: Activation of HSF-1 in human HG23 cells transfected with human norovirus at 10 uM after 72 hrs by dual-luciferase reporter gene assay. Type of data set: cell-based. A digest of the protocol: (§3)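 HG23 cells carrying the NV replicon were transfected with a Cignal finder reporter array and then given DMSO or 10 μM test compound for 72 h. Luciferase activity for each pathway was read with a dual-luciferase reagent.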
Background: In a reporter assay the amount or activity of a reporter protein is the signal.

The target in data set [10] is T2, Nuclear factor erythroid 2-related factor 2 (Homo sapiens) (UniProt Q16236).
T2 sequence (whole entry): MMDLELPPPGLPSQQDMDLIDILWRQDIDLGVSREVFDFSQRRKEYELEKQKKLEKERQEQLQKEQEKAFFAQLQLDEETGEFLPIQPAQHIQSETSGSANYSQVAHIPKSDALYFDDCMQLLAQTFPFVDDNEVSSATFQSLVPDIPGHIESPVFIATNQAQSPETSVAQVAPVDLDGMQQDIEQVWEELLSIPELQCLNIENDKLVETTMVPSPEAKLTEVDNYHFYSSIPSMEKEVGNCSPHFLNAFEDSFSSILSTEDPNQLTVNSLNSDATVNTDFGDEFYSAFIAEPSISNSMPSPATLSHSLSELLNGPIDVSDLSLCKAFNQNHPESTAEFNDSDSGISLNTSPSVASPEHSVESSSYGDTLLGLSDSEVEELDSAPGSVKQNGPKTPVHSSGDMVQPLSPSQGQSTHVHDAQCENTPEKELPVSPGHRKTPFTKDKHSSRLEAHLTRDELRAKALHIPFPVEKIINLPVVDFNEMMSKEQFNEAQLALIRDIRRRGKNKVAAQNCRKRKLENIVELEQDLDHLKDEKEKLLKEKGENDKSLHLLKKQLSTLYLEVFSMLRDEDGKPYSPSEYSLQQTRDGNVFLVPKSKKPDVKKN
Description: Activation of NRF2 pathway in human HG23 cells transfected with human norovirus at 10 uM after 72 hrs by dual-luciferase reporter gene assay. Format: cell-based. A digest of the protocol: as §3

A short description of data set [11]: Metabolic stability in human liver microsomes assessed as compound remaining at 1 uM after 30 mins in absence of NADPH by LC-MS/MS analysis relative to control. Type of data set: ADME, Microsome. The note with it: read-out: Stability. A digest of the protocol:
as §1

Data set [12] concerns Norovirus. The data set is described as follows: Antiviral activity against human norovirus infected in HG23 cells assessed as inhibition of neomycin phosphotransferase protein expression after 5 days by Western blot analysis. Format: functional, organism-based. The note with it: HG23, 120 h.
In the next data set the test system is Feline calicivirus. The data set is described as follows: Antiviral activity against feline calicivirus- infected in cat CRFK cells at >5 uM after 48 hrs by crystal violet staining based assay. Format: functional, organism-based.
Data set [13] is described as follows: Metabolic stability in mouse liver microsomes assessed as compound remaining at 1 uM after 30 mins in absence of NADPH by LC-MS/MS analysis relative to control. Format: ADME, Microsome. To be noted: read-out: Stability. In short, it runs like this: as §1
Data set [14] addresses T1, Heat shock factor protein 1 (Homo sapiens). Description: Activation of HSF-1 in human HG23 cells transfected with human norovirus after 72 hrs by dual-luciferase reporter gene assay. Type of data set: cell-based. A digest of the protocol:
as §3

A further data set has as its system Murine norovirus 1. The data set is described as follows: Antiviral activity against MNV-1 infected in mouse RAW264.7 cells at 0.05 to 10 uM after 48 hrs by crystal violet staining based assay. Format: functional, cell-based.

Activity calls are given as the source filed them. No cut-off for these calls is given here.

For the molecule `COc1ccc(CCN(C)CCCC(C#N)(c2ccc(OC)c(OC)c2)C(C)C)cc1OC` (stereo unspecified) [VERAPAMIL], the remaining at 0.5 h, 1 µM in data set [1] turned out to be 13.6%.
`C=Cc1c(OC)cc(/C=C/c2ccc(C(F)(F)F)cc2)cc1OC`: the Activity in the data set with Norovirus [2] came to 19.4%. Besides, the selectivity ratio in [3] was > 2.2. Besides, the viability at 72 h, 10 µM in data set [4] is 97.5%. The cytotoxic concentration (CC50) at 72 h in [5] is > 10 µM. Moreover, the values for the EC50 in the data set with Norovirus [6] and in the data set with Norovirus [7] were 8 µM and 4400 nM, respectively.
Turning to `C=Cc1c(OC)cc(/C=C/c2ccc(C(=O)N3CCN(Cc4ccc(C(F)(F)F)cc4)CC3)cc2)cc1OC`, the remaining at 0.5 h, 1 µM in data set [8] is 70.5%; in [1], 89.1%; in data set [11], 94.3%; in data set [13], 99.2%. For the same molecule, the Activity with Norovirus [2] was 4.2%; in data set [14] it was “Dose-dependent effect”. Further, the inhibition result in the data set with Norovirus GII.4 was “inactive”. Besides, in data set [3], the selectivity ratio is > 41.2. Besides, the viability at 72 h, 10 µM in data set [4] came out at 105%. For the same molecule, the outcome (in [9]; in [10]; in the data set on Feline calicivirus) was Active. Further, in [5], the cytotoxic concentration (CC50) at 72 h is > 100 µM. Further, the EC50 with Norovirus [12] was 800 nM; in the data set with Norovirus [7], 2430 nM. In addition, in the data set with Murine norovirus 1, the outcome was inactive.
With `C=Cc1c(OC)cc(/C=C/c2ccc(C(=O)NCCc3ccccn3)cc2)cc1OC`, the remaining at 0.5 h, 1 µM is 38.3% in data set [8], 44.1% in data set [1], > 100% in data set [11] and 83.1% in data set [13]. Also, the Activity in the data set with Norovirus [2] came out at 13.5%. The inhibition entry in the data set with Norovirus GII.4 was “inactive”. The selectivity ratio in data set [3] was > 69. For the same molecule, in data set [4], the viability at 72 h, 10 µM stood at 96.3%. Also, the CC50 at 72 h in data set [5] was > 100 µM. Also, the values for the EC50 with Norovirus [6] and with Norovirus [7] were 1.97 µM and 1440 nM, respectively.
`C=Cc1c(OC)cc(/C=C/c2ccc(C(=O)NCCc3ccncc3)cc2)cc1OC`: the remaining at 0.5 h, 1 µM in [8] amounted to 67.7%; in data set [1], 20%; in data set [11], 92.1%; in data set [13] it was 88.4%. In the data set with Norovirus [2], the Activity is on record as 15.4%. In addition, the inhibition result in the data set on Norovirus GII.4 was “inactive”. The selectivity ratio in [3] is > 50. Further, the viability at 72 h, 10 µM in data set [4] worked out at 100%. For the same molecule, the CC50 at 72 h in [5] was > 100 µM. Also, the concentration for a half-maximal effect (EC50) in the data set with Norovirus [6] worked out at 0.71 µM; in the data set with Norovirus [7] it was 2000 nM.
For `C=Cc1c(OC)cc(/C=C/c2ccc(C(=O)N3CCN(CCO)CC3)cc2)cc1OC`, in the data set with Norovirus [2], the Activity came out at 110.4%. For the same molecule, in data set [4], the viability at 72 h, 10 µM was determined as 93.3%.
In the same order, the values of `C=Cc1c(OC)cc(/C=C/c2ccccc2C(F)(F)F)cc1OC` are 83.2% and 99.7%.
In the case of `C[C@@]1(O)[C@H](O)[C@@H](CO)O[C@H]1n1ccc(N)nc1=O`, in the data set on Norovirus [2], the Activity came to 24.8%. Moreover, the selectivity ratio in [3] came to 3.1. In [4], the viability at 72 h, 10 µM stood at 78.5%. Also, the CC50 at 72 h in [5] was determined as 12.2 µM. The EC50 was 4.8 µM in the data set on Norovirus [6] and 4000 nM in the data set with Norovirus [7]. The result in data set [14] was Active.
As to `C=Cc1c(OC)cc(/C=C/c2ccc(C(=O)NCc3ccco3)cc2)cc1OC`, the Activity in the data set on Norovirus [2] is 33.8%. Moreover, the viability at 72 h, 10 µM in data set [4] amounted to 109%.
In the same order, the values of `C=Cc1c(OC)cc(/C=C/c2ccc(F)cc2)cc1OC` are 38.4% and 93.2%.
The corresponding values for `C=Cc1c(OC)cc(/C=C/c2ccc(C(=O)NCCc3c[nH]c4ccccc34)cc2)cc1OC` are 46.6% and 106%.
The corresponding values for `C=Cc1c(OC)cc(/C=C/c2ccc(C(=O)NCCc3ccc(O)cc3)cc2)cc1OC` are 40.8% and 103%.
With `C=Cc1c(OC)cc(/C=C/c2ccc(C(=O)O)cc2)cc1OC`, in the data set with Norovirus [2], the Activity is 81.3%. Further, the viability at 72 h, 10 µM in data set [4] was found to be 112%.

By CC50 is commonly meant the concentration that lowers cell viability or growth by half. The EC50 is the concentration giving half of the maximal effect.

The values above are taken from ChEMBL document CHEMBL4311988, “Identification of novel non-nucleoside vinyl-stilbene analogs as potent norovirus replication inhibitors with a potential host-targeting mechanism” (Eur J Med Chem, 2019).
